PubChem BioAssay
Records with an inconclusive call do not appear. Calls of active or inactive are those of the source.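 Rule for the calls, unless noted: active = viability increase at or above a cutoff of the median across tested compounds plus 3 SD (cut at about 8.5% in these data, passing the limit was not always enough); inconclusive = some gains above the cutoff, reason not given; inactive = the rest.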

Tests used:
[1] = S. cerevisiae growth inhibition in permissive medium (OD615), pilot counter-assay for S. cerevisiae lifespan shortening project, permissive growth control (AID 705;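 active = growth inhibition above 25% in both replicates, a cutoff set 3 SD above the mean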); details: OD615, 24 h, at 10 µM, active compounds read high
Summary of the method: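 Material: engineered DeaD yeast; compound dosing: one dose 10 µM, DMSO 0.25% final; measure: yeast growth inhibition indicated by reduced 24 h OD615; detection: OD615 turbidity read; incubation: cells pre-grown 4 h, then 24 h compound exposure, 30 °C humidified; medium: permissive synthetic complete medium with raffinose and galactose carbon sources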

[2] = S. cerevisiae growth inhibition in restrictive medium, OD615, pilot screen, restrictive growth control, yeast lifespan reduction project (AID 706;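 active = growth inhibition above a set limit, 3 SD over mean compound inhibition, in both replicates, cut at about 43% in these data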;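 note: modified DeaD lifespan yeast strain shifted to restrictive glucose medium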); details: OD615, 48 h, at 10 µM, active compounds read high
Summary of the method: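 material = engineered S. cerevisiae DeaD strain | medium = glucose-based CSMM-D restrictive medium | times = 4 h pre-incubation, 48 h exposure at 30 °C | technique = OD615 absorbance reading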

[3] = doxorubicin toxicity protection in MRP-1 cells – H69AR cells, CellTiter-Glo, duplicate, MRP-1 activator project, pilot screen (AID 807); details: H69AR viability with doxorubicin, CellTiter-Glo luminescence; at 10 µM; active compounds read high;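 note: compound pretreatment 18-22 h then 72 h combined with doxorubicin; 0% = doxorubicin alone and 100% = vehicle without doxorubicin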
[4] = viability of HCT116 without oncogenic beta-catenin – human colon tumor cells, pilot screen (AID 823;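 active = cell viability at or below a set limit in both duplicate runs, the limit being the all-compound median minus 4 SD, cut at about 23% in these data, passing the limit was not always enough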;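 note: 0% = wells killed by 20 µM Hyamine and 100% = untreated DMSO cell wells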); details: HCT116 beta-catenin knockout viability, CellTiter-Glo, 60 h; at 10 µM; active compounds read low
[5] = viability of PTEN-null HCT116 cells – cell-based, HCT116 clonal line, CellTiter-Glo, pilot screen (AID 824;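 active = viability at or below 27.92% in each of two runs, the all-compound median minus 4 SD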;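 note: 0% = 20 µM Hyamine control and 100% = vehicle cell control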); details: HCT116 PTEN-deleted viability, 60 h, at 10 µM, active compounds read low
[6] = RAM pathway blockade in budding yeast – dse1pr::URA3 reporter, 5-FOA selection, pilot screen (AID 869;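 active = inhibition over a set limit, the all-compound mean plus 3 SD, in both replicate runs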;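 note: 0% = DMSO wells with no growth and 100% = 10 µM 1-NA-PP1 with full growth; RAM network block rescues cells from 5-FOA so hits raise OD615 growth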); details: S. cerevisiae dse1pr::URA3 5-FOA growth, OD615, 2 d; at 10 µM; active compounds read high; strain carries analog-sensitive mutant Cbk1 kinase
[7] = RAM signaling pathway blockade in yeast – S. cerevisiae, Pdr1DBD-CYC8 efflux-inhibited sensitized strain, primary screen (AID 1298;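 active = RAM network inhibition above 8.4% in each of two replicates, 3 SD over the compound average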;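 note: 0% = DMSO untreated cells without growth and 100% = 10 µM 1-NA-PP1 full growth; higher means more yeast growth rescued from 5-FOA killing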); details: S. cerevisiae cbk1-as DSE1-URA3 strain, 5-FOA growth OD615, 2 d; at 50 µM; active compounds read high

Cc1cnc(C(=O)OCC(=O)Nc2cc(Cl)cc(Cl)c2)cn1
inactive: growth inhibition [1] -14.2% | growth inhibition [2] -9.38% | viability increase [3] -5.97% | viability [4] 96.7% | viability [5] 88.5% | inhibition [6] 1.13% | RAM network inhibition [7] 5.88%

COc1cccc(N2C(=O)Nc3ccccc3C2(O)C(=O)NCc2ccc3c(c2)OCO3)c1 (configuration not stated)
inactive: growth inhibition [1] -11.5% | growth inhibition [2] -8.59% | viability increase [3] -0.4% | viability [4] 95.9% | viability [5] 99.7% | inhibition [6] 0.51% | RAM network inhibition [7] 9.22%

C=CCn1c(SCc2ccc(F)cc2)nc2c1c(=O)[nH]c(=O)n2C
inactive: growth inhibition [1] -8.99% | growth inhibition [2] -8.69% | viability increase [3] -2.64% | viability [4] 96.9% | viability [5] 89% | inhibition [6] 0.25% | RAM network inhibition [7] 2.71%

COc1ccc(N2C(=O)CCC(C(=O)Nc3ccccn3)C2c2ccc(OC)c(OC)c2)cc1 (configuration not stated)
inactive: growth inhibition [1] 0.15% | growth inhibition [2] -9.93% | viability increase [3] -0.12% | viability [4] 96.2% | viability [5] 96.9% | inhibition [6] 1.64% | RAM network inhibition [7] 0.04%

CCOC(=O)C1=C(C)Nc2nc(C)nn2C1c1ccc(OC)c(OC)c1 (configuration not stated)
inactive: growth inhibition [1] -6.55% | growth inhibition [2] -3.96% | viability increase [3] -3.45% | viability [4] 99.5% | viability [5] 102% | inhibition [6] 0.77% | RAM network inhibition [7] 0.06%

CC12CN3CC(C)(CN(C1)C3c1ccc3ccccc3c1O)C2=O (configuration not stated)
inactive: growth inhibition [1] -10.8% | growth inhibition [2] -19.3% | viability increase [3] -0.54% | viability [4] 101% | viability [5] 100% | inhibition [6] -0.515% | RAM network inhibition [7] -0.68%

O=C(Nc1ccccc1F)C1CCCN(S(=O)(=O)c2cccc3cccnc23)C1 (configuration not stated)
inactive: growth inhibition [1] -3.46% | growth inhibition [2] -7.69% | viability increase [3] -1.63% | viability [4] 92.3% | viability [5] 88.8% | inhibition [6] 1.49% | RAM network inhibition [7] 2.96%

CCCCC(CC)C(=O)NCCc1ccc(S(N)(=O)=O)cc1 (configuration not stated)
inactive: growth inhibition [1] -2.48% | growth inhibition [2] -4.13% | viability increase [3] -0.52% | viability [4] 93.2% | viability [5] 97.9% | inhibition [6] 1% | RAM network inhibition [7] -0.82%

CC(C)N1CCc2c(sc(NC(=O)c3ccc(S(=O)(=O)N4CCOCC4)cc3)c2C(N)=O)C1
inactive: growth inhibition [1] -2.23% | growth inhibition [2] -11.5% | viability increase [3] -3.25% | viability [4] 92.6% | viability [5] 88.7% | inhibition [6] 2.21% | RAM network inhibition [7] 1.28%

c1ccc(-c2ccc(-c3nc(-c4cccnc4)no3)cc2)cc1
inactive: growth inhibition [1] 16.4% | growth inhibition [2] 20% | viability increase [3] -0.01% | viability [4] 80.8% | viability [5] 89.3% | inhibition [6] 0.455% | RAM network inhibition [7] -0.01%

CC(=NCCc1ccccc1)C1=C(O)CSC1=O
inactive: growth inhibition [1] -3.27% | growth inhibition [2] -6.07% | viability increase [3] -1.75% | viability [4] 99.4% | viability [5] 96.3% | inhibition [6] 0.97% | RAM network inhibition [7] 1%

Cc1c(C(=O)NCc2ccc3c(c2)OCO3)oc2ccc(S(=O)(=O)N3CCC(C)CC3)cc12
inactive: growth inhibition [1] -11.5% | growth inhibition [2] -16.7% | viability increase [3] 0.73% | viability [4] 74.7% | viability [5] 73% | inhibition [6] 2.39% | RAM network inhibition [7] 11.2%

O=C(NC1CCCCC1)C1CC(=O)N(c2ccc(Cl)cc2)C1 (configuration not stated)
inactive: growth inhibition [1] -4.29% | growth inhibition [2] 1.57% | viability increase [3] -0.58% | viability [4] 95.5% | viability [5] 90.4% | inhibition [6] 1.29% | RAM network inhibition [7] 2.04%

CS(=O)(=O)N1CCN(c2nc(-c3ccccc3)cs2)CC1
inactive: growth inhibition [1] 10.1% | growth inhibition [2] 3.18% | viability increase [3] 0.2% | viability [4] 99.9% | viability [5] 94.4% | inhibition [6] -0.535% | RAM network inhibition [7] -0.16%

CCCS(=O)(=O)N1CCn2c(nc3ccccc32)C1
inactive: growth inhibition [1] 0.585% | growth inhibition [2] -2.62% | viability increase [3] -0.37% | viability [4] 106% | viability [5] 102% | inhibition [6] 2.19% | RAM network inhibition [7] 2.93%

CCOC(=O)CSc1nc(C)cc(Oc2ccc(=O)n(C)n2)n1
inactive: growth inhibition [1] -17.4% | growth inhibition [2] -8.09% | viability increase [3] 0.54% | viability [4] 102% | viability [5] 97.5% | inhibition [6] 1.12% | RAM network inhibition [7] 0.42%

CN(CC(=O)N1CC=C(c2ccccc2)CC1)S(=O)(=O)c1ccc2c(c1)c(=O)n(C)c(=O)n2C
inactive: growth inhibition [1] -1.64% | growth inhibition [2] -12.2% | viability increase [3] -3.46% | viability [4] 94.1% | viability [5] 80.3% | inhibition [6] 0.26% | RAM network inhibition [7] 5.04%

Cc1cc(C(=O)Nc2ccc3c(c2)OCCO3)co1
inactive: growth inhibition [1] -4.03% | growth inhibition [2] 5.26% | viability increase [3] -0.16% | viability [4] 96.7% | viability [5] 92.1% | inhibition [6] 0.06% | RAM network inhibition [7] -0.41%

CCOCCn1c(SCc2ccccc2)nc2c1c(=O)[nH]c(=O)n2C
inactive: growth inhibition [1] -16.6% | growth inhibition [2] -27.6% | viability increase [3] -1.41% | viability [4] 104% | viability [5] 96.7% | inhibition [6] 0.205% | RAM network inhibition [7] 7.51%

O=C(Nc1cnc2ccccc2c1)c1cccnc1
inactive: growth inhibition [1] 4.78% | growth inhibition [2] 0.625% | viability increase [3] -7.98% | viability [4] 103% | viability [5] 103% | inhibition [6] 1.74% | RAM network inhibition [7] -0.15%

CC(C)c1nnc(NC(=O)c2ccc(S(=O)(=O)N3CCOCC3)cc2)s1
inactive: growth inhibition [1] -15% | growth inhibition [2] -24.1% | viability increase [3] -1% | viability [4] 104% | viability [5] 99.3% | inhibition [6] 2.56% | RAM network inhibition [7] 6.74%

COc1ccc(-n2c3c(cc(C(=O)Nc4ccc5c(c4)C(=O)NC5=O)c2=O)C(=O)CCC3)cc1
inactive: growth inhibition [1] -7.19% | growth inhibition [2] -10.4% | viability increase [3] 0.08% | viability [4] 102% | viability [5] 102% | inhibition [6] 1.77% | RAM network inhibition [7] 3.06%

CC(C)OC(=O)CSc1nnc(-c2ccc(Cl)cc2)n1N
inactive: growth inhibition [1] -3.53% | growth inhibition [2] -8.84% | viability increase [3] -0.58% | viability [4] 97.2% | viability [5] 95.7% | inhibition [6] 2.38% | RAM network inhibition [7] 5.48%

COc1ccc(CNC(=O)C2CCN(S(=O)(=O)c3cccc4cccnc34)CC2)cc1
inactive: growth inhibition [1] -9.14% | growth inhibition [2] 3.15% | viability increase [3] 0.11% | viability [4] 99.9% | viability [5] 92.2% | inhibition [6] 2.6% | RAM network inhibition [7] 2.66%

Cc1ccc2nc(NC(=O)c3ccc(Cl)s3)sc2c1
inactive: growth inhibition [1] -17.2% | growth inhibition [2] -14.8% | viability increase [3] -6.45% | viability [4] 64.5% | viability [5] 63% | inhibition [6] 1.35% | RAM network inhibition [7] 2.06%

COc1ccc(C)cc1NC(=O)c1nnn(CCc2ccccc2)c1N
inactive: growth inhibition [1] -5.25% | growth inhibition [2] -3.95% | viability increase [3] -5.29% | viability [4] 85.8% | viability [5] 81.5% | inhibition [6] 2.73% | RAM network inhibition [7] 3.9%

CCOC(=O)c1c(C)nc(-c2ccccc2)nc1NC(C)=O
inactive: growth inhibition [1] -15.7% | growth inhibition [2] -5.61% | viability increase [3] -0.84% | viability [4] 92% | viability [5] 89.5% | inhibition [6] 1.92% | RAM network inhibition [7] 7.29%

COc1ccc(NC(=O)NCCCN2CCc3ccccc3C2)cc1
inactive: growth inhibition [1] 3.62% | growth inhibition [2] 0.72% | viability increase [3] -2.53% | viability [4] 97.3% | viability [5] 98.2% | inhibition [6] 1.15% | RAM network inhibition [7] -1.19%

O=C(NCCN1CCc2ccccc2C1)Nc1ccc(F)cc1
inactive: growth inhibition [1] -4.88% | growth inhibition [2] -2.83% | viability increase [3] -3.99% | viability [4] 105% | viability [5] 100% | inhibition [6] 2.19% | RAM network inhibition [7] 2.62%

c1ccc(C2NCCn3cccc32)cc1 (configuration not stated)
inactive: growth inhibition [1] -8.84% | growth inhibition [2] -13.7% | viability increase [3] -2.82% | viability [4] 99% | viability [5] 98% | inhibition [6] 0.21% | RAM network inhibition [7] 2.74%

COc1ccccc1C(=O)NCc1ccc2c(c1)OCO2
inactive: growth inhibition [1] -21.2% | growth inhibition [2] -10.3% | viability increase [3] 0.91% | viability [4] 107% | viability [5] 107% | inhibition [6] 0.52% | RAM network inhibition [7] 2.54%

COc1ccc(CCNC(=O)CC2Oc3ccc(Cl)cc3NC2=O)cc1OC (configuration not stated)
inactive: growth inhibition [1] -0.31% | growth inhibition [2] -7.26% | viability increase [3] -0.06% | viability [4] 96.2% | viability [5] 97.6% | inhibition [6] 1.17% | RAM network inhibition [7] 5.03%

c1nc(N2CCNCC2)c2sc3nc(N4CCOCC4)c4c(c3c2n1)CCC4
active: viability [4] 2.54% | viability [5] 1.69%
inactive: growth inhibition [1] -0.055% | growth inhibition [2] 6.55% | viability increase [3] -6.75% | inhibition [6] 2.3% | RAM network inhibition [7] 7.31%

O=c1c2ccccc2c2ccccc2c(=O)n1CC1CCCO1 (configuration not stated)
inactive: growth inhibition [1] 2.77% | growth inhibition [2] 0.685% | viability increase [3] -2.2% | viability [4] 101% | viability [5] 89.6% | inhibition [6] 0.305% | RAM network inhibition [7] 12.7%

CCn1cc(C2N3CC4(C)CN2CC(C)(C3)C4=O)c2ccccc21 (configuration not stated)
inactive: growth inhibition [1] -13.9% | growth inhibition [2] -16.4% | viability increase [3] -0.78% | viability [4] 97.3% | viability [5] 100% | inhibition [6] 1.94% | RAM network inhibition [7] 0.48%

CCCCCn1c(N(C)Cc2ccccc2)nc2c1c(=O)[nH]c(=O)n2C
inactive: growth inhibition [1] -4.46% | growth inhibition [2] -2.36% | viability increase [3] -0.81% | viability [4] 74% | viability [5] 69.3% | inhibition [6] 0.435% | RAM network inhibition [7] 1.07%
